B1: Osa-1-4 twister ribozyme (parent)
chain: CCGCCUAACACUGCCAAUGCCGGUCCCAAGCCCGGAUAAAAGUGGAGGGGGCGG

The variants in this series derive from B1. Nature of the series: self-cleavage, relative activity (ratio to wild type); higher = more cleavage; co-transcriptional. In short, it runs like this: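 A DNA template for a 54-nucleotide Oryza sativa twister ribozyme was synthesised with 97 % wild-type base and 1 % of each other base at the 48 positions downstream of the cleavage site. It was transcribed in vitro for 2 h at 37 °C, allowing co-transcriptional self-cleavage, then reverse-transcribed with a template-switching oligonucleotide, PCR-amplified and deep-sequenced. Cleavage status was scored from reads with or without upstream sequence. Relative activity is fraction cleaved normalised to wild type.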
In the case of A8C C31G, the self-cleavage is 0.02. Under A8C C31U stands 0.05. Turning to A8C C31A, the self-cleavage was found to be 0.01. As for A7U U18A, the self-cleavage turned out to be 0.11. Consider A7U U18C, for which the self-cleavage amounted to 0.08. In the case of A7U U18G, the self-cleavage worked out at 0.11. With A7G C9A, the self-cleavage was 0.11. As for A7G C9G, the self-cleavage amounted to 0.29. For A7G C9U, the self-cleavage came to 0.19. Take A7G U37A: the self-cleavage came to 0.27.

Turning to A7G U37G, the self-cleavage was found to be 0.58. For the variant A7G U37C, the self-cleavage was found to be 0.46. Consider A7U C31A, for which the self-cleavage is 0.01. As to A7U C31U, the self-cleavage worked out at 0.05. For the variant A7U C31G, the self-cleavage amounted to 0.06.

As to A7U U24C, the self-cleavage is 0.04. Consider A7U U24G, for which the self-cleavage stood at 0.02. With A7U U24A, the self-cleavage was determined as 0.06. Next, A7G G19C: 0.06; A7G G19U: 0.07; A7G G19A: 0.15. Next, A7U C32U: 0.04; A7U C32G: 0.04; A7U C32A: 0.03. A8C C25A: the self-cleavage amounted to 0.05. As to A8C C25G, the self-cleavage came out at 0.03. Take A8C C25U: the self-cleavage was 0.07. A7C G53A: the self-cleavage was 0.06. In the case of A7C G53C, the self-cleavage was 0.01. Under A7C G53U stands 0.03; under A7G C20A, 0.5; under A7G C20G, 0.11. On to A7G C20U, for which the self-cleavage stood at 0.43.

On to A8C C32G, for which the self-cleavage is 0.03. With A8C C32A, the self-cleavage is 0.04. As to A8C C32U, the self-cleavage was found to be 0.02. Take A8C C52G: the self-cleavage is 0.15. For the variant A8C C52U, the self-cleavage amounted to 0.09. Under A8C C52A stands 0.12.

As to A7U G42U, the self-cleavage came out at 0.03. Next, A7U G42C: 0.05; A7U G42A: 0.09.

Turning to A7U G35A, the self-cleavage worked out at 0.07. For the variant A7U G35U, the self-cleavage is 0.06. Next, A7U G35C: 0.07; A7U G54C: 0.06; A7U G54U: 0.11. In the case of A7U G54A, the self-cleavage turned out to be 0.07. As for A7U G49C, the self-cleavage was determined as 0.03.

Turning to A7U G49A, the self-cleavage was 0.04. As to A7U G49U, the self-cleavage was found to be 0.03. On to A7U U43A, for which the self-cleavage turned out to be 0.08. Under A7U U43G stands 0.07; under A7U U43C, 0.07. Next, A7U G47C: 0.04; A7U G47U: 0.04; A7U G47A: 0.05. Take A7G A8G: the self-cleavage came to 0.28. Under A7G A8U stands 0.1; under A7G A8C, 0.1. As to A7G U18A, the self-cleavage is 0.38.

Take A7G U18G: the self-cleavage came to 0.49. Regarding A7G U18C, the self-cleavage was 0.25. Next, A7G G49C: 0.05. Next, A7G G49A: 0.07. As to A7G G49U, the self-cleavage was found to be 0.05. Under A7G C33A stands 0.07; under A7G C33U, 0.13. Turning to A7G C33G, the self-cleavage was 0.03. Take A7G G54C: the self-cleavage came out at 0.17. On to A7G G54A, for which the self-cleavage came out at 0.19.

Take A7G G54U: the self-cleavage amounted to 0.36. Under A7U C26A stands 0.02. A7U C26U: the self-cleavage was 0.07. As to A7U C26G, the self-cleavage was 0.05. For A7G G44C, the self-cleavage came to 0.21.

As for A7G G44A, the self-cleavage came out at 0.13. Regarding A7G G44U, the self-cleavage came to 0.15. Take A7G G22C: the self-cleavage stood at 0.08. Under A7G G22U stands 0.1; under A7G G22A, 0.18.

Take A7C G50A: the self-cleavage is 0.04. For A7C G50U, the self-cleavage stood at 0.04. For A7C G50C, the self-cleavage came out at 0.04. On to A7U G34U, for which the self-cleavage came out at 0.07.

With A7U G34C, the self-cleavage came to 0.1. Regarding A7U G34A, the self-cleavage was found to be 0.08. A7C U12G: the self-cleavage is 0.09.

For A7C U12A, the self-cleavage came out at 0.05.

As for A7C U12C, the self-cleavage came to 0.04. As to A7G, the self-cleavage came out at 0.49. For A7U, the self-cleavage amounted to 0.07. As for A7U G48A, the self-cleavage worked out at 0.02.

As for A7U G48C, the self-cleavage stood at 0.03. Next, A7U G48U: 0.01; A7G G13A: 0.06; A7G G13C: 0.03.

A7G G13U: the self-cleavage amounted to 0.02. Under A7U U12A stands 0.09. On to A7U U12C, for which the self-cleavage was 0.1. With A7U U12G, the self-cleavage turned out to be 0.06. Under A8C stands 0.07; under A7U G45C, 0.04; under A7U G45A, 0.05. Next, A7U G45U: 0.02; A7G G34U: 0.12. A7G G34C: the self-cleavage came out at 0.14.

For the variant A7G G34A, the self-cleavage came out at 0.21. Regarding A7G C14U, the self-cleavage amounted to 0.1.

Regarding A7G C14A, the self-cleavage stood at 0.04. Consider A7G C14G, for which the self-cleavage was found to be 0.32. Turning to A7U C14U, the self-cleavage was determined as 0.07. In the case of A7U C14A, the self-cleavage came to 0.03. Consider A7U C14G, for which the self-cleavage was 0.23. For the variant A7G G53C, the self-cleavage is 0.06. For A7G G53U, the self-cleavage amounted to 0.1. For A7G G53A, the self-cleavage amounted to 0.16. In the case of A8C G22A, the self-cleavage came out at 0.09.

For the variant A8C G22C, the self-cleavage was 0.03.

On to A8C G22U, for which the self-cleavage amounted to 0.07. On to A7U C25U, for which the self-cleavage amounted to 0.2. For the variant A7U C25G, the self-cleavage worked out at 0.08.

In the case of A7U C25A, the self-cleavage was 0.03. As to A7G G35C, the self-cleavage was 0.1. Next, A7G G35A: 0.31; A7G G35U: 0.2. On to A7U C27G, for which the self-cleavage was found to be 0.04.

Take A7U C27A: the self-cleavage turned out to be 0.06. For A7U C27U, the self-cleavage was 0.06.

With A8C G34A, the self-cleavage is 0.07.

With A8C G13A, the self-cleavage came to 0.03. Regarding A8C G13U, the self-cleavage was 0.01. Regarding A8C G13C, the self-cleavage was determined as 0.07. As to A7U G50A, the self-cleavage turned out to be 0.07. Under A7U G50C stands 0.06. As to A7U G50U, the self-cleavage was 0.07. For A8C C21A, the self-cleavage was determined as 0.09. In the case of A8C C21G, the self-cleavage was 0.05. A8C C21U: the self-cleavage amounted to 0.06. As to A7G G50A, the self-cleavage was found to be 0.17.

For the variant A7G G50C, the self-cleavage is 0.16.

With A7G G50U, the self-cleavage is 0.16. On to A7U U37C, for which the self-cleavage came out at 0.08. In the case of A7U U37A, the self-cleavage stood at 0.07.

Regarding A7U U37G, the self-cleavage was 0.1.

With A7G G51U, the self-cleavage came to 0.08. Under A7G G51A stands 0.12; under A7G G51C, 0.05; under A7U C52U, 0.1. Next, A7U C52G: 0.12.

As to A7U C52A, the self-cleavage is 0.12. Regarding A7U C21A, the self-cleavage turned out to be 0.08. Consider A7U C21G, for which the self-cleavage was determined as 0.05. A7U C21U: the self-cleavage is 0.1. Next, A8C C26U: 0.06; A8C C26G: 0.02; A8C C26A: 0.03. A7U C15U: the self-cleavage came to 0.06. A7U C15G: the self-cleavage is 0.11.

Take A7U C15A: the self-cleavage is 0.06.

A7C G42U: the self-cleavage came out at 0.02. With A7C G42C, the self-cleavage came out at 0.03. Next, A7C G42A: 0.04; A7U C9A: 0.05; A7U C9G: 0.05. Under A7U C9U stands 0.04. In the case of A7C G49A, the self-cleavage worked out at 0.02.
